We go through 39 molecules from ChEMBL document CHEMBL1955781, “Structure-activity relationship study of selective benzimidazole-based inhibitors of Cryptosporidium parvum IMPDH” (Bioorg Med Chem Lett, 2012).

A value given as a limit tells only on which side of the number the result lay.

Assay [1] addresses Inosine-5'-monophosphate dehydrogenase 2 (Homo sapiens, UniProt P12268). The assay can be described thus: Inhibition of human IMPDH2.
The target in assay [2] is T1, Inosine-5'-monophosphate dehydrogenase (Cryptosporidium parvum, UniProt Q8T6T2).
T1 sequence (Q8T6T2 whole entry): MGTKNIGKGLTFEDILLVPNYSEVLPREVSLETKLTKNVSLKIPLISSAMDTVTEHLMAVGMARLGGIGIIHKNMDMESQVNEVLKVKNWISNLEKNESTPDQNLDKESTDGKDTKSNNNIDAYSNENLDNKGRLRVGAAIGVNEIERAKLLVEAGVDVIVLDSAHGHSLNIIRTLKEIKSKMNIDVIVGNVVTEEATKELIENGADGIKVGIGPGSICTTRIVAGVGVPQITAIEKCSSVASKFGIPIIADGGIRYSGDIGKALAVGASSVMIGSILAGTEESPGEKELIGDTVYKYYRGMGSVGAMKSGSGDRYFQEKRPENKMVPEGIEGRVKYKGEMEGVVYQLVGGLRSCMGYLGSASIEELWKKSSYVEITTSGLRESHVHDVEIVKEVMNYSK
Briefly: Inhibition of recombinant Cryptosporidium parvum IMPDH expressed in Escherichia coli assessed as NADH production preincubated for 5 mins by fluorescence assay in presence of bovine serum albumin. In a few lines:
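NADH production was followed at varying inhibitor concentrations, with 0.05% fatty-acid-free bovine serum albumin added to gauge non-specific binding. Values are the mean of three independent determinations unless otherwise flagged.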

Assay [3] deals with T1, Inosine-5'-monophosphate dehydrogenase. The assay can be described thus: Inhibition of recombinant Cryptosporidium parvum IMPDH expressed in Escherichia coli assessed as NADH production preincubated for 5 mins by fluorescence assay. In a few lines: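 Enzyme activity was tracked as NADH production across varying inhibitor concentrations. Values are the mean of three independent determinations unless otherwise flagged.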

Assay [4] relates to Cryptosporidium parvum. The assay can be described thus: Antiparasitic activity against Cryptosporidium parvum infection model. It is filed as functional, organism-based.
Assay [5] concerns Toxoplasma gondii. Briefly: Antiparasitic activity against wild type Toxoplasma gondii expressing endogenous IMPDH infected in human foreskin fibroblasts assessed as inhibition of parasite proliferation by fluorescence assay. It is filed as functional, organism-based. A digest of the protocol: (§1)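 T. gondii strains carrying a yellow fluorescent protein reporter, grown in hTERT-immortalized human foreskin fibroblasts. Parasite proliferation is followed by fluorescence. Because the parasites grow in the host fibroblasts, the read-out also reflects host cell toxicity.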

For assay [6], the system named is Toxoplasma gondii. The assay can be described thus: Antiparasitic activity against hypoxanthine-guanine-xanthine phosphoribosyltransferase gene knock out Toxoplasma gondii expressing Cryptosporidium parvum IMPDH infected in human foreskin fibroblasts assessed as parasite proliferation by fluorescence assay. It is filed as functional, organism-based. In a few lines: as §1

In assay [7] the target is Inosine-5'-monophosphate dehydrogenase 1 (Homo sapiens, UniProt P20839). The assay can be described thus: Inhibition of human IMPDH1.
Sequence of Inosine-5'-monophosphate dehydrogenase 1 (P20839 whole entry): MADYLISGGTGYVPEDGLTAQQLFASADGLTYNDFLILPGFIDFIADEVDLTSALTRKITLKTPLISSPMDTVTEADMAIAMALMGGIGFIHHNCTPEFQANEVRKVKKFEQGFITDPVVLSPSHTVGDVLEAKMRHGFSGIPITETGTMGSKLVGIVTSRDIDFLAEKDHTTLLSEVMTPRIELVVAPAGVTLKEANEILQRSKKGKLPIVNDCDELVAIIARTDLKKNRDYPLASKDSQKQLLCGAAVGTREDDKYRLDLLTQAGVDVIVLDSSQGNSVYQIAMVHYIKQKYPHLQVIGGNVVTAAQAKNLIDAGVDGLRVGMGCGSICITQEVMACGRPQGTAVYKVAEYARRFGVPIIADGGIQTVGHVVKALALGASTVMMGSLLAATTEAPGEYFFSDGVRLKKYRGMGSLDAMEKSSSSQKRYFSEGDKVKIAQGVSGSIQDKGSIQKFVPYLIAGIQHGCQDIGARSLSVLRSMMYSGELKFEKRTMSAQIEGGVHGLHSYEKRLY
Assay [8] relates to Toxoplasma gondii. Briefly: Selectivity ratio of EC50 for wild type Toxoplasma gondii expressing endogenous IMPDH to EC50 for hypoxanthine-guanine-xanthine phosphoribosyltransferase gene knock out Toxoplasma gondii expressing Cryptosporidium parvum IMPDH. In kind it is functional.
The subject of assay [9] is Cryptosporidium parvum. The assay can be described thus: Ratio of paromomycin EC50 to compound EC50 for Cryptosporidium parvum infection model. In kind it is functional.
Assay [10] relates to Cryptosporidium parvum. The assay can be described thus: Antiparasitic activity against Cryptosporidium parvum infection model at 0.8 uM. It is filed as functional. Conditions: read-out: GI.

Turning to `O=C(Cn1c(-c2cccs2)nc2ccccc21)Nc1ccc(Cl)cc1`, the IC50 is above 5000 nM in assay [1], 60 nM in assay [2] and 20 nM in assay [3].
On the same counts, the results for `N#Cc1cc(NC(=O)Cn2c(-c3cscn3)nc3ccccc32)ccc1Cl` are above 5000 nM, 60 nM and 30 nM.
On to `Cn1cc(-c2nc3ccccc3n2CC(=O)Nc2ccc(Cl)cc2)cn1`, for which the values for the IC50 in [1], in assay [2] and in assay [3] were above 5000 nM, 42 nM and 35 nM, respectively.
In the same order, the values of `O=C(Cn1c(-c2ccccn2)nc2ccccc21)Nc1ccc(Cl)c(Cl)c1` are above 5000 nM, 40 nM and 22 nM.
Regarding `N#Cc1ccc(NC(=O)Cn2c(-c3cscn3)nc3ccccc32)cc1`, the results for the half-inhibitory concentration (IC50) in assay [1] and in assay [3] were above 5000 nM and 370 nM, respectively.
On to `NC[C@@H]1O[C@H](O[C@H]2[C@@H](O)[C@H](O[C@@H]3[C@@H](O)[C@H](N)C[C@H](N)[C@H]3O[C@H]3O[C@H](CO)[C@@H](O)[C@H](O)[C@H]3N)O[C@@H]2CO)[C@H](N)[C@@H](O)[C@@H]1O` [PAROMOMYCIN], for which the EC50 in the assay with Cryptosporidium parvum [4] was 65000 nM.
On to `CC(C(=O)Nc1ccc(Cl)cc1)n1c(-c2nccs2)nc2ccccc21` (stereo unspecified), for which the IC50 was above 5000 nM in assay [1], 30 nM in [2] and 23 nM in [3].
In the case of `O=C(Cn1c(-c2cscn2)nc2ccccc21)Nc1ccc(C(F)(F)F)cc1`, the IC50 in assay [1] is above 5000 nM; in assay [2] it was 330 nM; in assay [3], 220 nM.
Consider `O=C(Cn1c(-c2cscn2)nc2ccccc21)Nc1ccc(Cl)cc1`, for which the figures for the half-inhibitory concentration (IC50) in assay [1], in assay [2] and in assay [3] were above 5000 nM, 200 nM and 120 nM, respectively.
Consider `CC(C(=O)Nc1ccc(Cl)cc1)n1c(-c2cscn2)nc2ccccc21` (stereo unspecified), for which the IC50 is above 5000 nM in assay [1], 80 nM in assay [2] and 60 nM in assay [3].
In the case of `O=C(Cn1c(-c2ccccn2)nc2ccccc21)Nc1ccc2ccccc2c1`, the values for the EC50 in the assay on Toxoplasma gondii [5] and in the assay with Toxoplasma gondii [6] were 2700 nM and 300 nM, respectively. The IC50 in [1] is above 5000 nM; in assay [2], 14 nM.
On to `CSc1ccc(NC(=O)Cn2c(-c3cscn3)nc3ccccc32)cc1`, for which the IC50 in [1] is above 5000 nM; in [2], 69 nM; in [3], 120 nM.
`CC(C)c1ccc(NC(=O)Cn2c(-c3cscn3)nc3ccccc32)cc1`: the IC50 in assay [1] is above 5000 nM; in assay [3] it was 5000 nM.
`O=C(Cn1c(-c2ccc(F)cc2)nc2ccccc21)Nc1ccc(Cl)cc1`: the IC50 was above 5000 nM in assay [1], 1300 nM in assay [2] and 870 nM in [3].
Regarding `CC(C(=O)Nc1ccc(Cl)c(Cl)c1)n1c(-c2cscn2)nc2ccccc21` (stereo unspecified), the IC50 was above 5000 nM in assay [1], 300 nM in [2] and 240 nM in assay [3].
With `O=C(Cn1c(-c2cscn2)nc2ccccc21)Nc1cccc(Cl)c1`, the IC50 in [1] is above 5000 nM; in [2] it was 1430 nM; in assay [3], 490 nM.
Consider `COc1ccc(NC(=O)Cn2c(-c3cscn3)nc3ccccc32)cc1`, for which the IC50 in [1] and in assay [7] was above 50000 nM throughout.
On to `O=C(Cn1c(-c2nccs2)nc2ccccc21)Nc1ccc(Br)cc1`, for which the results for the EC50 with Toxoplasma gondii [5], with Cryptosporidium parvum [4] and in the assay with Toxoplasma gondii [6] were above 23000 nM, 700 nM and 300 nM, respectively. Moreover, the half-inhibitory concentration (IC50) in assay [1] is above 5000 nM; in assay [2], 27 nM; in assay [3], 28 nM.
In the case of `O=C(Cn1c(-c2cscn2)nc2ccccc21)Nc1ccc(Br)cc1`, the IC50 in [1] is above 5000 nM; in assay [3], 60 nM.
In the case of `O=C(Cn1c(-c2nccs2)nc2ccccc21)Nc1ccc2ccccc2c1`, the EC50 in the assay on Toxoplasma gondii [5] was 17000 nM; with Cryptosporidium parvum [4], below 800 nM; in the assay on Toxoplasma gondii [6], 500 nM. Also, the concentration for half-maximal inhibition (IC50) in assay [1] is above 5000 nM; in assay [2], 20 nM; in [3], 8 nM. The “Ratio EC50” value was found to be 30 with Toxoplasma gondii [8] and 2 with Cryptosporidium parvum [9]. In the assay with Cryptosporidium parvum [10], the inhibition of growth at 0.8 µM is 80%.
As for `O=C(Cn1c(-c2ccccc2)nc2ccccc21)Nc1ccc(Cl)cc1`, the 50% inhibitory concentration (IC50) in assay [1] is above 5000 nM; in assay [2] it was 280 nM; in assay [3] it was 210 nM.
In the case of `O=C(Cn1c(-c2cscn2)nc2ccccc21)Nc1ccc(OC(F)(F)F)cc1`, the results for the IC50 in assay [1] and in assay [3] were above 5000 nM and 140 nM, respectively.
In assay [1], `O=C(Cn1c(-c2cscn2)nc2ccccc21)NCc1ccc(Cl)cc1` came in with a half-maximal inhibitory concentration (IC50) above 5000 nM.
Consider `O=C(Cn1c(-c2cscn2)nc2ccccc21)Nc1ccccc1Cl`, for which the half-maximal inhibitory concentration (IC50) was above 5000 nM in assay [1] and 5000 nM in assay [3].
Regarding `O=C(Cn1c(-c2ncco2)nc2ccccc21)Nc1ccc(Cl)cc1`, the IC50 was above 5000 nM in assay [1], 230 nM in [2] and 170 nM in assay [3].
For the molecule `CS(=O)(=O)c1ccc(NC(=O)Cn2c(-c3cscn3)nc3ccccc32)cc1`, the half-inhibitory concentration (IC50) is above 5000 nM in assay [1] and 5000 nM in assay [3].
With `O=C(Cn1c(-c2cscn2)nc2ccccc21)Nc1ccc(F)cc1`, the figures for the IC50 in assay [1] and in assay [3] were above 5000 nM and 900 nM, respectively.
As to `Cc1nc2ccccc2n1CC(=O)Nc1ccc(Cl)cc1`, the IC50 in assay [1] is above 5000 nM; in assay [3] it was 5000 nM.
As for `O=C(Cn1c(-c2nccs2)nc2ccccc21)Nc1ccc(Cl)cc1`, the half-inhibitory concentration (IC50) is above 5000 nM in [1], 50 nM in assay [2] and 30 nM in assay [3].
For `CC(C)C(C(=O)Nc1ccc(Cl)cc1)n1c(-c2cscn2)nc2ccccc21` (stereo unspecified), the IC50 is above 5000 nM in assay [1] and 5000 nM in assay [3].
Regarding `O=C(Cn1c(-c2cscn2)nc2ccccc21)Nc1ccc(Cl)c2ccccc12`, the results for the IC50 in assay [1] and in assay [3] were above 5000 nM and 5000 nM, respectively.
Turning to `N#Cc1cc(NC(=O)Cn2c(-c3ccccn3)nc3ccccc32)ccc1Cl`, the half-inhibitory concentration (IC50) in [1] is above 5000 nM; in [2] it was 40 nM; in assay [3] it was 22 nM.
On the same counts, the results for `O=C(Cn1c(-c2cncs2)nc2ccccc21)Nc1ccc(Cl)cc1` are above 5000 nM, 60 nM and 35 nM.
Consider `O=C(Cn1c(-c2nccs2)nc2ccccc21)Nc1ccc(Cl)c(Cl)c1`, for which the results for the EC50 in the assay on Toxoplasma gondii [5], with Cryptosporidium parvum [4] and in the assay on Toxoplasma gondii [6] were 3000 nM, 1700 nM and 700 nM, respectively. For the same molecule, the 50% inhibitory concentration (IC50) was above 5000 nM in assay [1], 50 nM in [2] and 18 nM in assay [3]. Also, the “Ratio EC50” value in the assay with Toxoplasma gondii [8] was determined as 5; with Cryptosporidium parvum [9] it was 2.
Consider `O=C(Cn1c(-c2ccccn2)nc2ccccc21)Nc1ccc(Cl)cc1`, for which the 50% inhibitory concentration (IC50) in assay [1] was above 5000 nM; in [2] it was 90 nM; in [3] it was 43 nM.
Turning to `O=C(Cn1c(-c2ccc(Cl)cc2)nc2ccccc21)Nc1ccc(Cl)cc1`, the results for the IC50 in [1] and in assay [3] were above 5000 nM and 450 nM, respectively.
On to `O=C(Cn1c(-c2ccc[nH]2)nc2ccccc21)Nc1ccc(Cl)cc1`, for which the IC50 in assay [1] was above 5000 nM; in assay [2], 120 nM; in assay [3] it was 80 nM.
With `O=C(Cn1c(-c2cscn2)nc2ccccc21)Nc1ccc2ccccc2c1`, the EC50 with Toxoplasma gondii [5] was 5000 nM; with Cryptosporidium parvum [4], 900 nM; with Toxoplasma gondii [6] it was 600 nM. Besides, the IC50 in assay [1] was above 5000 nM; in [2], 20 nM; in [3], 7 nM. Also, the “Ratio EC50” value with Toxoplasma gondii [8] is 9; in the assay with Cryptosporidium parvum [9], 2.
On to `O=C(Cn1c(-c2cscn2)nc2ccccc21)Nc1ccc(Cl)c(Cl)c1`, for which the results for the IC50 in [1], in assay [2] and in assay [3] were above 5000 nM, 90 nM and 30 nM, respectively.

A word on the IC50: it is the point on the concentration scale where inhibition reaches its midpoint. The EC50 is the concentration needed to bring the measured effect to its halfway point.
